Some of the results follow. Activity calls are given as the source filed them. Unless noted, no stated cut-off is given here; in the data, active means inhibition above about 40%; inactive means the rest.
What was measured:
[1] = NF-kB reporter suppression in CF airway cells – cell-based, GFP fluorescence, single concentration, confirmation (AID 602472); settings: KKLEB CF airway cells, PAF-induced NF-kB-GFP fluorescence, overnight; at 5 µM; stronger effect = higher value;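 further: stimulus PAF is a Pseudomonas aeruginosa filtrate and not platelet activating factor; plate controls were DMSO wells with stimulus for no effect and unstimulated DMSO wells for full effect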
Method in brief: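 Material: KKLEB immortalized cystic fibrosis airway epithelial cells with NFkB-GFP reporter; Buffer or medium: medium with 2% FBS for cells, serum-free medium for stimulus; Times: 2 h pretreatment, overnight stimulation; Signal: GFP fluorescence; Compound dosing: 5 µM single dose.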

[2] = NFkB reporter suppression in cystic fibrosis bronchial cells – cell-based, uHTS hits, panel, cytotoxicity readout, dose response (AID 624344); settings: CF bronchial epithelial cells, PAF-induced NFkB reporter inhibition, with PAF, run 1; at 79 µM (top of the series) unless noted
[3] = as above; settings: CF bronchial epithelial cells, PAF-induced NFkB reporter inhibition, with PAF, run 2; at 79 µM (top of the series) unless noted
PEG-3 [4] = molecular target: PEG-3 (UniProt Q6IN02); assay: inhibition of PEG-3 promoter-driven reporter – cell-based, HeLa, luciferase, CREF/GAPDH counter-screen panel, dose response (AID 624167); settings: CREF/GAPDH counter-screens; HeLa PEG-Prom luciferase reporter, overnight, run 1, dose range 1, at 100 µM (top of the series) unless noted
Chain of PEG-3 (Q6IN02 whole entry, looked up): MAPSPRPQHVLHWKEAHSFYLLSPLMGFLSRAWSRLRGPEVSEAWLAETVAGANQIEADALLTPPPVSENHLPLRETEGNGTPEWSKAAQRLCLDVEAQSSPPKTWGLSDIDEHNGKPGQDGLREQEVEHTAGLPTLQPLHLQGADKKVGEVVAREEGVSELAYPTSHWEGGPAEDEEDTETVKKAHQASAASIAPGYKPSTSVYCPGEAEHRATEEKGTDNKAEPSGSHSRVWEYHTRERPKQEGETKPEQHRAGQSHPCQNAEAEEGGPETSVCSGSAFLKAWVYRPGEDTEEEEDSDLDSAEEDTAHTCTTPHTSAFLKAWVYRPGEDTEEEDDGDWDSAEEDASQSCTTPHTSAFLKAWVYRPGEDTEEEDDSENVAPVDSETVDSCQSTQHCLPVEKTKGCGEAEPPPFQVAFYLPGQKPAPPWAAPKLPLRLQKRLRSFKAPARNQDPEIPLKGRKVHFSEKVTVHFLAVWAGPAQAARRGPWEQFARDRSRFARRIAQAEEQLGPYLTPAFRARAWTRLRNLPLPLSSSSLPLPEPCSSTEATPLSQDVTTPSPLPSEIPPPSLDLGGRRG

PEG-3 [5] = molecular target: PEG-3 (UniProt Q6IN02); assay: as above; settings: CREF/GAPDH counter-screens; HeLa PEG-Prom luciferase reporter, overnight, run 2, dose range 1, at 100 µM (top of the series) unless noted
[6] = HIF-2a driven luciferase blockers, single dose – luminescence, 786-0 RCC cells, confirmation (AID 651580;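 active means mean inhibition across four replicates of at least 40 percent at the single tested concentration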); settings: HIF-2a luciferase reporter luminescence, overnight, at 18.8 µM, stronger effect = higher value
[7] = HIF-1a luciferase reporter signal reduction – MiaPaCa-2 cells, single concentration, counter-screen for HIF-2a inhibitor project, confirmation (AID 651589;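 active means mean inhibition of the reporter signal across four replicates at the single tested dose of 50% or more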); settings: MiaPaCa-2 HIF-1a luciferase reporter, desferoxamine, overnight; at 18.8 µM; stronger effect = higher value

CN(C)c1ccnc2sc3c(=O)n(Cc4ccccc4)cnc3c12
inhibition [1]: 91.5% (active) | inhibition [2]: 106% | inhibition [3]: 97.7%

CC1(C)O[C@@H]2CC3C4C[C@H](F)C5=CC(=O)C=CC5(C)C4C(O)CC3(C)[C@]2(C(=O)CO)O1 (stereo partly drawn)
inhibition [1]: 27.4% (inactive)

CC(C)C[C@H]1CNC(=S)N1C[C@H]1CCCN1C[C@H](Cc1ccc(O)cc1)N1C[C@H](Cc2ccc(O)cc2)N(CC2CCCCC2)C1=S
inhibition [1]: 56.7% (active) | inhibition [2]: 104% | inhibition [3]: 111%

Cc1ccc(Cc2c(-c3ccco3)nc3ccc(Cl)cn23)cc1
inhibition [1]: -82.3% (inactive)

COC(=O)c1ccc(NC(=O)c2ccccc2NS(=O)(=O)c2ccccc2)cc1
inhibition [1]: 69.8% (active) | inhibition [2]: 118% | inhibition [3]: 105%

O=C(NNc1ccccc1Cl)C(O)(c1cccc(C(F)(F)F)c1)c1cccc(C(F)(F)F)c1
inhibition [1]: 63% (active) | inhibition [2]: 115% | inhibition [3]: 105%

NC(=O)c1sc2nc3c(c(-c4ccccc4)c2c1N)CCC3
inhibition [1]: 93.2% (active) | inhibition [2]: 114% | inhibition [3]: 104%

Cc1ncc(CC(=O)n2cc(C(=O)c3cc(Cl)ccc3O)cn2)s1
inhibition [1]: 47.9% (active) | inhibition [2]: 100% | inhibition [3]: 108%

COc1cccc2sc(N(CCCN(C)C)C(=O)CCS(=O)(=O)c3ccccc3)nc12
inhibition [1]: 102% (active) | inhibition [2]: 88.9% | inhibition [3]: 86.9%

O=[N+]([O-])c1ccc(Oc2ccc(F)cc2Br)c2ccncc12
inhibition [1]: 77.7% (active) | inhibition [2]: 116% | inhibition [3]: 103%

CN(C)C(=O)c1cccc(-c2cnc3sc(NCc4ccc5c(c4)OCO5)nn23)c1
inhibition [1]: 97.2% (active) | inhibition [2]: 116% | inhibition [3]: 106%

Cc1ccc([C@H]2C[C@H](O)[C@@H](n3cc(COC(=O)c4ccccc4)nn3)CN2CC2CCCCC2)cc1
inhibition [1]: -29.2% (inactive)

O=C1OC(Oc2ccc(Br)cc2)(c2ccccc2)c2ccccc21 (stereo not drawn)
inhibition [1]: 4.99% (inactive)

COc1cc(OC)cc(C(=O)N[C@H](C(=O)Nc2nc3ccccc3[nH]2)C(C)C)c1
inhibition [1]: 85.8% (active) | inhibition [2]: 84.2% | inhibition [3]: 80.2%

COC(=O)CSC1=NS(=O)(=O)c2ccccc21
inhibition (PEG-3 [4]): 66.3% | inhibition (PEG-3 [5]): 98%

CCCOc1ccc(NC(=O)CC2C(=O)N(CC)C(=S)N2CCCN2CCN(Cc3ccccc3)CC2)cc1 (stereo not drawn)
inhibition (PEG-3 [4]): 98.9% | inhibition (PEG-3 [5]): 101%

CC(=O)NC(c1ccc(C)cc1)c1cc(Cl)c2cccnc2c1O (stereo not drawn)
inhibition (PEG-3 [4]): 88.1% | inhibition (PEG-3 [5]): 89.7%

CCN(Cc1ccccc1)S(=O)(=O)c1ccc(C(=O)N(CCCN(C)C)c2nc3cc4c(cc3s2)OCO4)cc1
inhibition (PEG-3 [4]): 102% | inhibition (PEG-3 [5]): 101%

Cc1cc(Cl)n2ncc(-c3ccccc3)c2n1
inhibition (PEG-3 [4]): 102% | inhibition (PEG-3 [5]): 102%

CCOC(=O)c1cnc2c(cnn2C)c1NCCCN(C)C
inhibition (PEG-3 [4]): 80.7% | inhibition (PEG-3 [5]): 88.6%

CCC(=C(c1ccc(OC)cc1)c1ccc(OC)cc1)c1cn(CC(O)CN2CCN(C)CC2)c2ccccc12 (stereo not drawn)
inhibition (PEG-3 [4]): 99.5% | inhibition (PEG-3 [5]): 98.3%

COc1cc(C(=O)/C=C/c2cccnc2)c([N+](=O)[O-])cc1OC
inhibition (PEG-3 [4]): 102% | inhibition (PEG-3 [5]): 99.8%

COc1ccc(-n2ncc3c(N(C)C4CCCCC4)ncnc32)cc1
inhibition (PEG-3 [4]): 96.6% | inhibition (PEG-3 [5]): 89.4%

COc1cccc(/C=C2/Sc3ccc(C(=O)NCCCN4CCCC4)cc3NC2=O)c1
inhibition (PEG-3 [4]): 102% | inhibition (PEG-3 [5]): 99%

COc1cc(NC(=O)c2cccc(C)c2)ccc1NC(=O)c1cc2ccccc2o1
inhibition (PEG-3 [4]): 76.6% [run 1, dose range 1, at 50 µM] | inhibition (PEG-3 [5]): 94.6% [run 2, dose range 1, at 50 µM]

Cc1c(OCC(=O)NC2CC(C)(C)NC(C)(C)C2)ccc2c1oc(=O)c1ccccc12
inhibition (PEG-3 [4]): 98% | inhibition (PEG-3 [5]): 101%

CCOC(=O)C1CCN(c2cc3c(cc2NC(=O)c2ccccc2OCC)n(C)c(=O)n3C)CC1
inhibition (PEG-3 [4]): 101% | inhibition (PEG-3 [5]): 101%

OC1(c2ccc(Cl)c(Cl)c2)C[n+]2ccccc2N1Cc1ccccc1 (stereo not drawn)
inhibition (PEG-3 [4]): 95% | inhibition (PEG-3 [5]): 101%

C/C(=N\N=C(N)N)c1ccc(Cl)cc1Cl
inhibition (PEG-3 [4]): 99.4% | inhibition (PEG-3 [5]): 101%

O=c1cc2oc3cc(O)c(O)cc3c(-c3ccccc3[N+](=O)[O-])c-2cc1O
inhibition (PEG-3 [4]): 93.5% | inhibition (PEG-3 [5]): 99.6%

COc1cccc(C(=O)c2sc(NC(C)C)nc2N)c1
inhibition (PEG-3 [4]): 93.5% | inhibition (PEG-3 [5]): 95.7%

O=C(C[n+]1ccc(-c2cc(C(=O)Nc3cccc(C(F)(F)F)c3)c3ccccc3n2)cc1)c1cccc([N+](=O)[O-])c1
inhibition (PEG-3 [4]): 101% | inhibition (PEG-3 [5]): 102%

C[C@@H]1[C@H]2[C@@H]3CC[C@@H](C3)[C@H]2CN[C@H]1c1cn(Cc2ccccc2)c2ccccc12
inhibition (PEG-3 [4]): 99.2% | inhibition (PEG-3 [5]): 102%

c1cncc(-c2nc(NCC3COc4ccccc4O3)c3ccccc3n2)c1 (stereo not drawn)
inhibition (PEG-3 [4]): 101% | inhibition (PEG-3 [5]): 99.8%

COC(=O)Cc1[nH]n(-c2nc3ccccc3s2)c(=O)c1C(C)=Nc1ccc(Cl)cc1
inhibition (PEG-3 [4]): 88.1% | inhibition (PEG-3 [5]): 94.2%

C/C(=N\N=C(N)N)c1ccc(Cl)c(Cl)c1
inhibition (PEG-3 [4]): 102% | inhibition (PEG-3 [5]): 101%

CC1CCCC(C)N1C(=C(Cl)Cl)C(=C1SCCS1)[N+](=O)[O-] (stereo not drawn)
inhibition (PEG-3 [4]): 50.8% | inhibition (PEG-3 [5]): 68.9%

CCOC(=O)C(=Cc1ccccc1)C(=O)c1ccccc1
inhibition [1]: -122% (inactive) | inhibition [6]: 97.2% (active) | inhibition [7]: 108% (active)
